High-throughput results deposited in PubChem BioAssay by several laboratories.
FXIa inh 1536: inhibitors of human coagulation factor XIa; P03951; purified FXIa, Boc-Glu-Ala-Arg-AMC fluorogenic substrate; inhibition, % at 5 µM; 220,000 tested, 0.14% active;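 active = inhibition of at least 40%; inactive = inhibition below 40%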;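 note: fluorescence of freed AMC excited at 355 nm; 0% = enzyme without compound and 100% = no enzyme blank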
m-calpain inh: inhibitors of pig calpain II; purified calpain II, fluorogenic peptide substrate, 30 min; inhibition, % at 16 µM; 220,000 tested, 0.37% active;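 active = inhibition above about 50%, limit read from the data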
FXIIa inh 1536: inhibitors of human coagulation factor XIIa; P00748; purified FXIIa, Boc-QGR-AMC fluorogenic substrate, 2 h; inhibition, % at 5 µM; AID 800; 220,000 tested, 0.3% active; in the data active = inhibition above about 40%;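 note: 0% = enzyme with no compound and 100% = blank without enzyme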
thrombin 1536: inhibitors of human thrombin | inhibition, % at 5 µM | 220,000 tested, 0.26% active | alpha-thrombin, Boc-VPR-AMC fluorogenic substrate cleavage | P00734;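 active = inhibition at or above 40%; inactive = inhibition below 40%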;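 note: 0% = enzyme with no compound and 100% = wells without enzyme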
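signal = AMC fluorescence, 355/460 nm | material = human alpha-thrombin enzyme | control set = enzyme without compound as high, wells lacking enzyme as low | times = reaction at room temperature | read-out basis = percent inhibition scaled between no-compound controls and no-enzyme blanks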
hK5 inh: inhibitors of human kallikrein 5; AID 873; recombinant hK5, fluorogenic AMC substrate cleavage; Q9Y337; inhibition, % at 5 µM; 210,000 tested, 0.59% active;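 active = inhibition of 40% or more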;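 note: 0% = enzyme controls without compound and 100% = no-enzyme blanks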
Target sequence (Q9Y337 67-293 limits assumed): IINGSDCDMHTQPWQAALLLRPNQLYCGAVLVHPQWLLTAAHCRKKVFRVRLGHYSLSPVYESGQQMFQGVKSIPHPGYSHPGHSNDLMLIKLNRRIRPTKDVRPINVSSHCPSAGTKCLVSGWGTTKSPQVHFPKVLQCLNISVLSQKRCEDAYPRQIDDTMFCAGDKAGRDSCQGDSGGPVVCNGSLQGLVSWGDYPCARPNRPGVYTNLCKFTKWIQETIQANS
Numbers without * were called inactive; . = no result given. Only some compounds are listed: those with a hit (about 1.4% of all), similar ones and a draw of the others.

SMILES	FXIa inh 1536	m-calpain inh	FXIIa inh 1536	thrombin 1536	hK5 inh
COc1ccc(NC(NC(=O)c2cccnc2)C(Cl)(Cl)Cl)cc1 (centres undefined)	29	16	55*	12	14
CCOC(=O)c1sc2cc([N+](=O)[O-])cc(SCC(=O)OC)c2c1N	11	-16	31	29	68*
C/C(CC(=O)NCCCN1CCOCC1)=N\NC(=O)COc1ccc(C)cc1	3	21	24	11	47*
Cc1ccccc1N(C(=O)Cc1cccs1)C(C(=O)NCC1CCCO1)c1cccnc1 (centres undefined)	-11	1	-2	-7	40
CC1(C(=O)NCc2ccc(Cl)c(Cl)c2)Oc2cccnc2NC1=O (centres undefined)	-9	-8	9	1	4
COc1ccc(C2C(C(=O)Nc3ccccc3)=C(C)N=C3SCC(=O)N32)cc1 (centres undefined)	10	-5	18	4	-29
CCOC(=O)CCCNC(=O)CCNC(=O)c1ccc(OCC(C)C)cc1	1	-5	7	0	2
O=C(CCCN1C(=O)c2ccccc2C1=O)N1CCCCC1	1	11	5	-2	-11
CCc1ccc2c(c1)C(c1ccc([N+](=O)[O-])cc1)=NNC(c1ccc(C)cc1)=N2	9	61*	4	-8	-10
COc1ccc(-n2c(=O)c(NC(=O)c3ccccc3)c3n(c2=S)CCCCC3)cc1	0	17	7	-12	2
CCC(=O)c1ccc(OCc2ccc(C(=O)OC)cc2)c(OC)c1	1	15	25	13	57*
COc1ccccc1C(=O)Nc1ccc(S(=O)(=O)Nc2onc(C)c2C)cc1	-1	-17	5	-9	1
Fc1ccc(-c2csc3ncnc(Nc4ccc(N5CCOCC5)cc4)c23)cc1	-4	-5	-13	-2	42*
CCCCCC(=O)Nc1ccc2ccccc2c1	17	23	22	27	124*
Cc1ccc(C(=O)n2nc(-c3ccccc3)nc2NCc2ccco2)cc1	5	0	12	12	11
COc1ccc(C(CC(=O)O)NC(=O)COc2cc(C)ccc2C)cc1OC (centres undefined)	2	-29	7	5	-8
CCOC(=O)CSc1nnc(NC(=O)c2cc([N+](=O)[O-])cc([N+](=O)[O-])c2)s1	13	1	21	92*	18
O=C(N/N=C/c1cccc([N+](=O)[O-])c1)c1cccc2cc[nH]c12	-8	-27	7	2	3
COc1cc([N+](=O)[O-])c(C(=O)N2CCOCC2)c([N+](=O)[O-])c1	8	-5	11	0	-2
CCOC(=O)C1=C(C)NC(=S)N(C(C)=O)C1c1ccc(Cl)cc1 (centres undefined)	1	2	6	0	-6
O=C(CSCc1cccc(Cl)c1)Nc1ccccc1-c1ccccc1	12	33	14	3	-14
O=C1C(=O)N(CCN2CCOCC2)C(c2cccnc2)/C1=C(/O)c1ccc(Cl)cc1 (centres undefined)	-3	7	10	-1	9
O=S(=O)(c1ccc(F)cc1)N(CCO)CC(O)Cn1c2ccccc2c2ccccc21 (centres undefined)	6	-6	10	22	24
COc1ccc(N=C2S/C(=C\c3cc(C)n(C)c3C)C(=O)N2C)cc1	8	-12	0	12	41*
Cn1c(SCC(=O)NNC(=O)Cc2ccccc2)nc2ccccc2c1=O	-3	-6	-5	-19	-8
SMILES	FXIa inh 1536	m-calpain inh	FXIIa inh 1536	thrombin 1536	hK5 inh
O=C(c1cccs1)n1nc(-c2ccc(Cl)cc2)nc1NCc1ccco1	3	-6	17	7	-2
CCCc1ccc(OC(=O)c2ccc(O)cc2Cl)cc1	-2	62*	3	17	0
Cc1ccccc1C(=O)NNC(=S)NC(=O)COc1ccccc1	18	9	27	0	-176
COc1ccc(C2=NO[C@@H]3C(=O)N(c4ccc(C)cc4C)C(=O)[C@H]23)cc1OC	-7	21	0	-3	-14
CS(=O)(=O)N(Cc1ccccc1)c1ccc(C(=O)NC2CCCCC2O)cc1 (centres undefined)	-5	18	106*	18	14
O=C(Cn1cc2c(n1)CCCC2)NCc1ccccn1	12	5	16	18	45*
CCOC(=O)C1CCCN(C(=S)Nc2ccc(C)cc2C)C1 (centres undefined)	15	22	21	-7	-1
Cc1ccc(C)n1-c1cccc(C(=O)O)c1	-27	-35	1	-6	2
c1cncc(-c2csc(NCc3ccco3)n2)c1	15	30	46*	1	11
CS(=O)(=O)c1nc(-c2ccc(Br)cc2)n[nH]1	3	31	98*	-6	-2
CCOc1cc(C(=O)NC)cc(OCC)c1OCC	-8	11	12	22	44*
COc1ccc(CNc2nc(-c3cccnc3)nn2C(=O)C(C)C)cc1	-2	-34	3	99*	-15
COc1cccc(C(C(=O)NC2CCCC2)N(C(=O)c2ccco2)c2ccc(-n3cnnn3)c(C)c2)c1OC (centres undefined)	1	-22	8	2	-10
CC(=O)Nc1nc(-c2cc([N+](=O)[O-])cs2)cs1	10	-20	9	-1	3
CC(C)Cn1c(N)c(C(=O)COC(=O)c2cc(F)cc(F)c2)c(=O)n(C)c1=O	-4	40	11	-3	3
COc1ccc(N(C(=O)Cn2nnc(-c3ccc(Cl)cc3)n2)C(C(=O)NCC2CCCO2)c2ccc(C)cc2)cc1 (centres undefined)	-3	27	12	-11	-7
COc1ccccc1NC(=O)COC(=O)C12CC3CC(CC(Cl)(C3)C1)C2	-2	62*	-1	2	-10
O=C(NCc1ccccc1)c1ccc(Cl)nc1	45*	11	32	24	29
O=C1c2[nH]nc(-c3ccccc3O)c2C(c2ccccc2F)N1Cc1ccco1 (centres undefined)	15	-2	22	23	41*
Cn1c(NCc2ccco2)nc2c1c(=O)n(Cc1ccc(Cl)c(Cl)c1)c(=O)n2C	-10	86*	11	-7	-13
COC(=O)c1cc(NC(=O)Cc2ccc(OC)cc2)cc(C(=O)OC)c1	4	-5	16	5	-5
Cc1ccccc1N(CC(=O)NC1CCCC1)C(=O)c1oc(C(C)(C)C)cc1C	0	10	6	-6	-11
CCCCC(=O)Nc1ccc(C(=O)c2ccccc2)cc1	6	53*	32	10	12
Cc1ccc(C(=O)C2=C(O)C(=O)N(c3ncccn3)C2c2ccc(F)cc2)o1 (centres undefined)	-2	19	2	-7	0
CCOC(=O)c1c(NC(=O)COc2ncnc3ccccc23)sc(C)c1CC	3	35	24	34	69*
Cc1cc(-c2nc3ncccc3o2)ccc1NC(=S)NC(=O)C(C)C	37	6	.	40*	20
Cc1cc(SCC(=O)c2cccs2)nc2c(C)cccc12	-3	4	8	2	-12
CCN(CC)C(=O)NC1CC(=O)N(c2ccc(OC)cc2)C1 (centres undefined)	10	13	4	-1	-4
